Results on 21 compounds are retold here after ChEMBL document CHEMBL1139924, “The structure-activity relationship of the series of non-peptide small antagonists for p56lck SH2 domain” (Bioorg Med Chem, 2007).

The source made the active and inactive calls. The calls are words filed in the database; no cut-off is given here. Bounds are passed on as bounds.

Data set [1] is described as follows: Partition coefficient, log P of the compound. The conditions noted are these: octanol/water. The class given is physicochemical. An outline of the steps:
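Shake-flask partition. Compound at 1 mM final in 1-octanol/water with an equal volume of 1-octanol/water added, vortexed 30 min. P is the octanol concentration divided by the aqueous concentration. Three independent experiments in duplicate.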

Data set [2] in a line: Inhibition of p56lck SH2 domain by ELISA. Also noted: species or system Homo sapiens. An outline of the steps:
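Competitive ELISA. Compound plus GST-p56lck SH2 fusion (100 ng/ml) incubated 1 h at room temperature, in duplicate wells. Bound protein detected with rabbit anti-GST, then HRP anti-rabbit and TMB, acid-stopped, A450. Ac-pYEEIE control peptide; IC50 reported.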
Background: ELISA stands for enzyme-linked immunosorbent assay.

Data set [3] concerns Jurkat. In words: Inhibition of Jurkat cell activation assessed as blocking of T-cell antigen receptor-induced IL-2 expression at 10 uM by luciferase assay. The class given is functional. Conditions: Homo sapiens. An outline of the steps:
(§1)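 Jurkat T cells (2 × 10⁶) transfected with 2 µg IL-2-luciferase reporter by lipofection. Compounds added 2 h before activation and kept present throughout 16 h stimulation with plate-coated anti-CD3 mAb (5 µg/ml, UCHT1) or […] plus ionomycin (0.5 µg/ml). Cells then washed, lysed and read for luciferase by luminometry. Three independent experiments in duplicate. Cyclosporin A positive control.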

Data set [4] deals with Jurkat. The data set can be described thus: Inhibition of Jurkat cell activation assessed as blocking of T-cell antigen receptor-induced IL-2 expression at 30 uM by luciferase assay. It counts as functional. Conditions: Homo sapiens. An outline of the steps: as §1

In the case of `COC(=O)CCCCCNC(=O)[C@@H](Cc1ccc(O)c(O)c1)OC(=O)/C=C/c1ccc(O)c(O)c1`, in data set [1], the logP was 1.68. In data set [2], this compound showed an IC50 greater than 500 µM. Further, in the data set on Jurkat [3], the inhibition at 10 µM is 29.4%.
Consider `CC(C)(C)OC(=O)[C@@H](Cc1ccc(O)c(O)c1)OC(=O)/C=C/c1ccc(O)c(O)c1`, for which, in data set [1], the logP came to 2. In addition, the IC50 in data set [2] was found to be 127 µM. For the same compound, the inhibition at 10 µM with Jurkat [3] was 80.7%.
In the case of `COC(=O)[C@@H](Cc1ccc(O)c(O)c1)NC(=O)/C=C/c1ccc(OC)c(OC)c1`, the logP in data set [1] came to 1.52. Besides, the IC50 in data set [2] is greater than 500 µM. The inhibition at 10 µM with Jurkat [3] turned out to be 3.5%.
In turn, `O=C(CCc1ccc(O)c(O)c1)O[C@H](Cc1ccc(O)c(O)c1)C(=O)O` showed a logP in data set [1] of 0.503. For the same compound, in data set [2], half-maximal inhibition (IC50) was put at 15 µM. Further, the inhibition at 10 µM in the data set on Jurkat [3] was found to be 7.6%.
`CCCOC(=O)[C@@H](Cc1ccc(O)c(O)c1)OC(=O)/C=C/c1ccc(O)c(O)c1`: the logP in data set [1] turned out to be 1.52. Also, the IC50 in data set [2] was found to be 145 µM. For the same compound, in the data set on Jurkat [3], the inhibition at 10 µM was 87.5%.
In the case of `COC(=O)[C@@H](Cc1ccc(O)c(O)c1)NC(=O)/C=C/c1ccc(O)c(O)c1`, the logP in data set [1] turned out to be 1.39. In data set [2], this compound came in with an IC50 of 71 µM. Also, in the data set with Jurkat [3], the inhibition at 10 µM amounted to 61.6%.
As to `CCOC(=O)[C@@H](Cc1ccc(O)c(O)c1)OC(=O)/C=C/c1ccc(O)c(O)c1` [ETHYL ROSMARINATE], the lipophilicity (logP) in data set [1] stood at 1.5. In data set [2], this compound registered an IC50 of 91 µM. In the data set with Jurkat [3], the inhibition at 10 µM worked out at 22.7%.
Consider `CC(C)OC(=O)[C@@H](Cc1ccc(O)c(O)c1)OC(=O)/C=C/c1ccc(O)c(O)c1`, for which the logP in data set [1] worked out at 1.83. The same compound gave a 50% inhibitory concentration (IC50) in data set [2] of 110 µM. Also, the inhibition at 10 µM in the data set with Jurkat [3] is 86.1%.
In turn, `COC(=O)[C@@H](Cc1ccc(O)c(O)c1)NC(=O)/C=C/c1ccc(OC)c(O)c1` came in with a logP in data set [1] of 1.37. For the same compound, in data set [2], the IC50 was greater than 500 µM. Further, in the data set with Jurkat [3], the inhibition at 10 µM was found to be 5.4%.
The matching figures for `COC(=O)[C@@H](Cc1ccc(O)c(O)c1)NC(=O)c1ccc(O)c(O)c1`: 0.125, 19 µM and 0.4%.
Take `COC(=O)[C@@H](Cc1ccc(OC)c(OC)c1)NC(=O)/C=C/c1ccc(O)c(O)c1`: the logP in data set [1] was found to be 1.53. Further, the IC50 in data set [2] was greater than 500 µM. Further, the inhibition at 10 µM in the data set with Jurkat [3] was 9.4%.
As for `O=C(/C=C/c1ccc(O)c(O)c1)N[C@@H](Cc1ccc(O)c(O)c1)C(=O)O`, the logP in data set [1] was determined as 0.731. In data set [2], this compound gave an IC50 of 21 µM. Moreover, the inhibition at 10 µM in the data set with Jurkat [3] is 11%.
Compound `NC(Cc1ccc(O)c(O)c1)C(=O)O` (racemic) showed an IC50 in data set [2] greater than 500 µM. In addition, the inhibition at 10 µM with Jurkat [3] stood at 0.6%.
For `O=C(CCc1ccc(O)c(O)c1)N[C@H](Cc1ccc(O)c(O)c1)C(=O)O`, the lipophilicity (logP) in data set [1] came to 0.493. In addition, the half-inhibitory concentration (IC50) in data set [2] is 13 µM. Further, the inhibition at 10 µM in the data set with Jurkat [3] stood at 0%.
As to `O=C(O)/C=C/c1ccc(O)c(O)c1` [CAFFEIC ACID], the IC50 in data set [2] was greater than 500 µM. Moreover, the inhibition at 10 µM in the data set with Jurkat [3] amounted to 2%.
The compound `COC(=O)[C@@H](Cc1ccc(O)c(O)c1)OC(=O)/C=C/c1ccc(O)c(O)c1` [METHYL ROSMARINATE] yielded a logP in data set [1] of 1.48. The compound also registered an IC50 in data set [2] of 80 µM. Besides, in the data set with Jurkat [4], the outcome was Active. Also, the inhibition at 10 µM in the data set on Jurkat [3] was 54.7%.
On to `COC(=O)[C@@H](Cc1ccc(O)c(O)c1)NC(=O)CCc1ccc(O)c(O)c1`, for which, in data set [1], the logP worked out at 0.344. In addition, in data set [2], the IC50 turned out to be 32 µM. Moreover, in the data set on Jurkat [3], the inhibition at 10 µM came out at 7.5%.
`COC(=O)[C@@H](Cc1ccc(O)c(O)c1)NC(=O)/C=C/c1ccc(O)c(OC)c1`: in data set [1], the logP was determined as 1.31. This compound showed a concentration for half-maximal inhibition (IC50) in data set [2] greater than 500 µM. For the same compound, the inhibition at 10 µM in the data set on Jurkat [3] was 2.2%.
The matching figures for `O=C(/C=C/c1ccc(O)c(O)c1)N[C@H](Cc1ccc(O)c(O)c1)C(=O)O`: 0.758, 20 µM and 10.3%.
Compound `O=C(/C=C/c1ccc(O)c(O)c1)O[C@H](Cc1ccc(O)c(O)c1)C(=O)O` [ROSMARINIC ACID] yielded a logP in data set [1] of 0.834. The same compound had an IC50 in data set [2] of 24 µM. Also, the inhibition at 30 µM in the data set with Jurkat [4] was determined as 50%. The inhibition at 10 µM with Jurkat [3] stood at 40.4%.
Turning to `COC(=O)[C@@H](Cc1ccc(O)c(O)c1)NC(=O)Cc1ccc(O)c(O)c1`, in data set [1], the logP amounted to 0.138. Moreover, in data set [2], the IC50 was determined as 21 µM. In addition, the inhibition at 10 µM with Jurkat [3] was determined as 23%.

One may read the logP as a log measure of how a compound divides between an organic and an aqueous phase. Read a high logP as higher lipophilicity. For orientation: IC50 means the concentration that inhibits the measured activity by half. Low readings indicate greater potency, high ones weaker potency. In general, inhibition refers to the percentage by which the read-out fell short of the control.
